B1: tRNA (parent)
chain: GUUCCGUUGGCGUAAUGGUAACGCGUCUCCCUCCUAAGGAGAAGACUGCGGGUUCGAGUCCCGUACGGAACG

This sample holds only a part of the variants without activity.

In this series the parent is B1. The series can be described thus: yeast fitness relative to wild type (ratio to wild type); higher = fitter; tRNA-Arg(CCU), competitive growth, 37 C, YPD. An outline of the steps:
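Variants of the tRNA-Arg(CCU) gene were chemically synthesised with a 3% per-site mutation rate across 69 sites and placed at the native genomic locus in Saccharomyces cerevisiae. Six parallel replicates of the pooled strains were competed in YPD at 37°C for 24 hours, and gene amplicons from the start and end populations were read by 100-nucleotide paired-end sequencing. Darwinian fitness relative to wild type was derived from changes in genotype frequencies. Genotypes required ≥ 100 starting reads, and estimates < 0.5 were set to 0.5.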
In the case of GUUCCGUUGGCGUAAUGGUAGCACGUCUCCCUCCUAAGGAGAAGACUGCGGCUUCGAGUCCCGUACGGAACG [A21G G23A G52C], the yeast fitness is not above 0.5.

For the variant GUUCCGUUGGCGUAAUGGUAGCGCGUCUCCCUCCUAAGCAGAAGACUGCGGGUUCGAGUCCCGUACGGAACG [A21G G39C], the yeast fitness came to 0.732. GUUCCGUUGGCGUAAUGGUAGCGCGUCUCCCUCCUAACGAGAAGACUGCGGGUUCGAGUCCCGUACGCAACG [A21G G38C G68C]: the yeast fitness is not above 0.5.

Take GUUCCGUUGGCGUAAUGGUAGCACGUGUCCCUCCUAAGGAGAAGACUGCGGGUUCGAGUCUCGUACGGCACG [A21G G23A C27G C61U A69C]: the yeast fitness was not above 0.5. As to GUUCCGUUGGCGUAAUGGUAGCGCGUCUCCCUCUUAGGGAGAAGACUGCGGGUUCGAGUACCGUACGGAACG [A21G C34U A37G C60A], the yeast fitness amounted to 0.651. Under GUUCCGUUGGCGUAAUGGUAGCGCGUCUCCCUCGUAAGGAGAAGACUGCGGGUUCGAGUCCCAUACCGAACG [A21G C34G G63A G67C] stands not above 0.5; under GUUCCGUUGGCGUAAUGGUAGCACGUCUCCCUCCUAAGGAGAAGACUGCGGCUUCGAGUCUCGUACGGAACG [A21G G23A G52C C61U], not above 0.5; under GUUCCGUUGGCGUAAUGGUAGCGCGUCUCCCUCCUAAGGAGAAGAUUGCGGCUUCGAGUCCCGUACGGAACG [A21G C46U G52C], 0.794. As for GUUCCGUUGGCGUAAUGGUAGCGCCUGUCCCUCCUAAGGAGCGGACUGCGGGUUCGAGUCCCGUACGGAACG [A21G G25C C27G A42C A43G], the yeast fitness was not above 0.5. Regarding GUUCCGUUGGCGUAAUGGUAGCACGUCUCCCUCGUUAGGAGAAGACUGCGGGUUCGCGUCCCGUAUGGAACG [A21G G23A C34G A36U A57C C66U], the yeast fitness is not above 0.5.

With GUUCCGUUGGCGUAAUGGUAGCACGUCUCCCUCCUAAGGAGAAGACUGCGGGUUCGAGUCCCGUACGGAACG [A21G G23A], the yeast fitness came out at 0.787. Regarding GUUCCGUUGGCGUAAUGGUAGCCCGUCUCCCUCCUAAGGAGAAGACUGCGGGUUCGAGUCCCGUACGGAACG [A21G G23C], the yeast fitness was found to be 0.676. On to GUUCCGUUGGCGUAAUGGUAGCACGUCUCCCUCCUAAGGAGAAGCCUGCGGAUUCGAGUCCCGUACGGCACG [A21G G23A A45C G52A A69C], for which the yeast fitness is 0.521.

In the case of GUUCCGUUGGCGUAAUGGUAGCGCGUCUCCCUACUAAGGAGAAGACUGCGAGUUCGUGUCCCGUUCGGAACG [A21G C33A G51A A57U A65U], the yeast fitness is not above 0.5.

Regarding GUUCCGUUGGCGUAAUGGUAGCGCGUCUCCCUUCUAAGGAGAAGACUGCGGGUUCGAGUACCGUACGGAACG [A21G C33U C60A], the yeast fitness was not above 0.5. For GUUCCGUUGGCGUAAUGGUAGCGCGUCUCCCUUCUAAGGAGAAGACUGCGGGUUCGAGUUCCGUACGGAACG [A21G C33U C60U], the yeast fitness is 0.603. Under GUUCCGUUGGCGUAAUGGUAGCGCCUCUCCCUCCUAAGGAGAAGACUGCGGGUUCGAGUCCCGUGCGGAACG [A21G G25C A65G] stands 0.751. Regarding GUUCCGUUGGCGUAAUGGUAGCGCGUCUCCCUCCUAAGGAGAAGACUGCGGGUUCGAGUCGCGUACGGAACG [A21G C61G], the yeast fitness came out at 0.654. Consider GUUCCGUUGGCGUAAUGGUAGCGCGUCUCCCUCCUAAGGAGAAGACUGCGGGUUCGAGUCUCGUACGGAACG [A21G C61U], for which the yeast fitness came out at 1. In the case of GUUCCGUUGGCGUAAUGGUAGCGCGUCUCCCUCCUAAGGAGAAGACUGCGGGUUCGAGUCACGUACGGAACG [A21G C61A] it was 0.645; in that of GUUCCGUUGGCGUAAUGGUAGCACGUCUCCCUCCUAAGGAGAAGAAUGCGGGUUCGAGUCCCGUACGGAACG [A21G G23A C46A], 0.543. Turning to GUUCCGUUGGCGUAAUGGUAGCGCGUCUCCCUCCUAAGAAGAAGACUGCGGGUUCGAGUCCCGUACGGAGCG [A21G G39A A70G], the yeast fitness turned out to be 0.872. For GUUCCGUUGGCGUAAUGGUAGCGCGUCUCCCUCCUAAGGAGAAGACUGCGGGUUCGAGUCGCGUAUGGUACG [A21G C61G C66U A69U], the yeast fitness is not above 0.5. In the case of GUUCCGUUGGCGUAAUGGUAGCACGUGUCCCUCCUAUGGAGAAAACUGUGGGUUCGAGUCCCGUACGGAACG [A21G G23A C27G A37U G44A C49U], the yeast fitness worked out at 0.564.

Consider GUUCCGUUGGCGUAAUGGUAGCGCGUCUCCCUCCUAACGUGAACACUGCGGGUUCGAGUCCCGUACAGCACG [A21G G38C A40U G44C G67A A69C], for which the yeast fitness is not above 0.5. In the case of GUUCCGUUGGCGUAAUGGUAGCGCGUCUCCCUCCUAAGAAGAACACUGCGGGUUCGAGUCCCGUACGGAACG [A21G G39A G44C] it was not above 0.5. For GUUCCGUUGGCGUAAUGGUAGCACGUGUCCCUCCUAAGCAGAAGGCUGCGGGUUCGAGUCCCGUACGGAACG [A21G G23A C27G G39C A45G], the yeast fitness was not above 0.5. Under GUUCCGUUGGCGUAAUGGUAGCGCGUCUCCCUCCUAAGGAGAAGACUGCGGGUUCGAGUCGCGGACGGAACG [A21G C61G U64G] stands 0.586; under GUUCCGUUGGCGUAAUGGUAGCGCGUCUCCCUUCUAAGGAGAACACUGCGGGUUCGAGUCCCGUACGGACCG [A21G C33U G44C A70C], not above 0.5; under GUUCCGUUGGCGUAAUGGUAGCGCGUCUCCCUGCUAAAGAGAAGACUGCGGGUUCGAGUCCCAUACGGAACG [A21G C33G G38A G63A], not above 0.5. Regarding GUUCCGUUGGCGUAAUGGUAGCACGUCUCCUUCCUAAGGAGAAGACUGCGGGUUCGAGUCCCGUACGGAACG [A21G G23A C31U], the yeast fitness amounted to 0.528. GUUCCGUUGGCGUAAUGGUAGCGCGUCUCCCUCCUAAGGAGAAGACUGGGGGUUCGAGUCCCGUACGGAACG [A21G C49G]: the yeast fitness was 1.13.

For GUUCCGUUGGCGUAAUGGUAGCGCGUCUCCCUCCUAAGGAGAAGACUGAGGGUUCGAGUCCCGUACGGAACG [A21G C49A], the yeast fitness was 0.736. Regarding GUUCCGUUGGCGUAAUGGUAGCGCCUCUACCUCCUAAGGAGAAGACUGCGGGUUCGAAUCCCGUACGGAACG [A21G G25C C29A G58A], the yeast fitness turned out to be 0.54.

On to GUUCCGUUGGCGUAAUGGUAGCACGUCUCCUUCCUAAGGAGAAGACUGCGGGUUCGAGUCCCCUACGGUACG [A21G G23A C31U G63C A69U], for which the yeast fitness is not above 0.5.

As to GUUCCGUUGGCGUAAUGGUAGCGCGUCUCCCUCCUAAGGAGAAGACUGUGGGUUCGAGUCCAGUACGGAACG [A21G C49U C62A], the yeast fitness was determined as 0.602. As to GUUCCGUUGGCGUAAUGGUAGCGCGUCUCCCUCCUAAGGAGAAGACUGUGGGUUCGAGUCCGGUACGGAACG [A21G C49U C62G], the yeast fitness turned out to be 0.566. For the variant GUUCCGUUGGCGUAAUGGUAGCGCCUGUCCCUCCUAAGGAGCAGACUGCGGGUUCGAGUCCCGUACGGAACG [A21G G25C C27G A42C], the yeast fitness is not above 0.5.
